Data as given in article PMC9394215 (Journal for Immunotherapy of Cancer, 2022).

Target: T1, human CD39 (Homo sapiens, UniProt P49961)
T1 sequence (P49961 1-510): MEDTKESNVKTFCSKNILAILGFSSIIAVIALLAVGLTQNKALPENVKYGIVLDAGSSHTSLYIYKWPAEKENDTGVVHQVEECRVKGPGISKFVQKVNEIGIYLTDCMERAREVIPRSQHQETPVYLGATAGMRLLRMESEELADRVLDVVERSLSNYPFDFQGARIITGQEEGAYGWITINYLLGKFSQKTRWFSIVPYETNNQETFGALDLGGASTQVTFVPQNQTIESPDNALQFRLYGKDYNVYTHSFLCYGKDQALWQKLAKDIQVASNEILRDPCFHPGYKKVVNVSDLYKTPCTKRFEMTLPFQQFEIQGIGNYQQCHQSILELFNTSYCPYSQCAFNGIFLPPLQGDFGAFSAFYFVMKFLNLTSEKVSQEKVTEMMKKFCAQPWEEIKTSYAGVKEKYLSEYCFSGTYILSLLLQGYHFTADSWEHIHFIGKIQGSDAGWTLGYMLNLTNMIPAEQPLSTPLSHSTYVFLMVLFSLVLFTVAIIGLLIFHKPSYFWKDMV
Assay type: biochemical
Settings: for inhibition of CD39 (in words): library screen at 10 µM, figure 3
Method in brief: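 CD39 came from human umbilical cord membranes (50.0 ng protein per well). Substrate was 50 µM ATP in 10 mM HEPES, 2 mM CaCl2, 1 mM MgCl2, pH 7.4, with ≤2% DMSO. Enzyme and test compound were preincubated 5 min at 37°C; reaction ran 15 min at 37°C. Malachite green/molybdate was added and A600 read after 20 min at 25°C, minus a heat-denatured enzyme blank. Screening was at 10 µM; curves spanned 0.1–300 µM; n=3.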

inhibition of CD39 (in words)	inhibition at 10 µM (read-out: inhibition of human CD39)	Structure (SMILES)
did not inhibit	–	C[C@@H](Oc1cc(-c2cnn(C3CCNCC3)c2)cnc1N)c1c(Cl)ccc(F)c1Cl [critozinib, Crizotinib]
did not inhibit	–	CCc1cc2c(cc1N1CCC(N3CCOCC3)CC1)C(C)(C)c1[nH]c3cc(C#N)ccc3c1C2=O [alectinib, Alectinib]
–	33%	Cc1ccc(C(=O)Nc2ccc(CN3CCN(C)CC3)c(C(F)(F)F)c2)cc1C#Cc1cnc2cccnn12 [ponatinib, Ponatinib]
